In ChEMBL document CHEMBL1141663, “Synthesis and antibacterial activity of bis-[2-hydroxy-3-(1,7,8,9,10-pentamethyl-3,5-dioxo-4-aza-tricyclo[5.2.1.0(2,6)]dec-8-en-4-yloxy)-propyl]-dimethyl-ammonium chloride” (2008):
Active and inactive are the calls of the source. The calls are words filed in the database; no cut-off is given here.

How the values were obtained:
Bacillus subtilis = assay: Antibacterial activity against Bacillus subtilis ATCC 6633 at 100 ug/disk […] by disc-diffusion method; type: functional; settings: read-out: IZ
Escherichia coli [1] = assay: Antibacterial activity against Escherichia coli ATCC 25922 at 100 ug/disk […] by disc-diffusion method; type: functional, organism-based
Staphylococcus aureus [2] = assay: Antibacterial activity against methicillin-resistant Staphylococcus aureus 56/05 isolates after 18 hrs; type: functional
Method in brief: (§1)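 Agar-dilution MIC on Mueller–Hinton II agar per CLSI guidelines. Aqueous test solutions were added to liquid agar to give two dilution series across 6.25–400 µg/mL. Solidified plates were spot-inoculated with 2 µL aliquots to a final inoculum of 10^4 […]. […] Strains were standard S. aureus strains or hospital patient isolates typed MSSA/MRSA.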

Staphylococcus aureus [3] = assay: Antibacterial activity against methicillin-resistant Staphylococcus aureus 92/06 isolates after 18 hrs; type: functional; method in brief: as §1
Staphylococcus aureus [4] = assay: Antibacterial activity against methicillin-susceptible Staphylococcus aureus 49/05 isolates after 18 hrs; type: functional; method in brief: as §1
Staphylococcus aureus [5] = assay: Antibacterial activity against methicillin-resistant Staphylococcus aureus 29/04 isolates after 18 hrs; type: functional; method in brief: as §1
Staphylococcus aureus [6] = assay: Antibacterial activity against Staphylococcus aureus ATCC 25923 at 400 ug/disk after 24 to 48 hrs by disc-diffusion method; type: functional; settings: read-out: IZ
Escherichia coli [7] = assay: Antibacterial activity against Escherichia coli ATCC 10538 at 100 ug/disk […] by disc-diffusion method; type: functional, organism-based
Staphylococcus aureus [8] = assay: Antibacterial activity against methicillin-susceptible Staphylococcus aureus 72/05 isolates after 18 hrs; type: functional; method in brief: as §1
Staphylococcus aureus [9] = assay: Antibacterial activity against methicillin-susceptible Staphylococcus aureus 112/06 isolates after 18 hrs; type: functional; method in brief: as §1
Staphylococcus aureus [10] = assay: Antibacterial activity against methicillin-resistant Staphylococcus aureus 93/06 isolates after 18 hrs; type: functional; method in brief: as §1
Staphylococcus aureus [11] = assay: Antibacterial activity against methicillin-resistant Staphylococcus aureus 19/04 isolates after 18 hrs; type: functional; method in brief: as §1
Staphylococcus aureus [12] = assay: Antibacterial activity against Staphylococcus aureus ATCC 29213 at 400 ug/disk […] by disc-diffusion method; type: functional; settings: read-out: IZ
Staphylococcus aureus [13] = assay: Antibacterial activity against Staphylococcus aureus NCTC 4163 at 400 ug/disk after 24 to 48 hrs by disc-diffusion method; type: functional; settings: read-out: IZ
Staphylococcus aureus [14] = assay: Antibacterial activity against methicillin-susceptible Staphylococcus aureus 101/06 isolates after 18 hrs; type: functional; method in brief: as §1
Staphylococcus aureus [15] = assay: Antibacterial activity against methicillin-susceptible Staphylococcus aureus 42/05 isolates after 18 hrs; type: functional; method in brief: as §1
Staphylococcus aureus [16] = assay: Antibacterial activity against methicillin-susceptible Staphylococcus aureus 40/05 isolates after 18 hrs; type: functional; method in brief: as §1
Staphylococcus aureus [17] = assay: Antibacterial activity against methicillin-resistant Staphylococcus aureus 79/05 isolates after 18 hrs; type: functional; method in brief: as §1
Staphylococcus aureus [18] = assay: Antibacterial activity against methicillin-resistant Staphylococcus aureus 84/05 isolates after 18 hrs; type: functional; method in brief: as §1
Staphylococcus aureus [19] = assay: Antibacterial activity against methicillin-resistant Staphylococcus aureus 53/05 isolates after 18 hrs; type: functional; method in brief: as §1
Pseudomonas aeruginosa = assay: Antibacterial activity against Pseudomonas aeruginosa NCTC 6749 at 400 ug/disk […] by disc-diffusion method; type: functional, organism-based
Staphylococcus aureus [20] = assay: Antibacterial activity against methicillin-susceptible Staphylococcus aureus 2/04 isolates after 18 hrs; type: functional; method in brief: as §1
Staphylococcus aureus [21] = assay: Antibacterial activity against Staphylococcus aureus NCTC 4163 after 18 hrs; type: functional; settings: NCTC 4163, 18 h; method in brief: as §1
Staphylococcus aureus [22] = assay: Antibacterial activity against methicillin-susceptible Staphylococcus aureus 38/05 isolates after 18 hrs; type: functional; method in brief: as §1
Staphylococcus aureus [23] = assay: Antibacterial activity against methicillin-susceptible Staphylococcus aureus 3/04 isolates after 18 hrs; type: functional; method in brief: as §1
Staphylococcus aureus [24] = assay: Antibacterial activity against methicillin-resistant Staphylococcus aureus 46/05 isolates after 18 hrs; type: functional; method in brief: as §1
Enterococcus hirae [25] = assay: Antibacterial activity against Enterococcus hirae ATCC 10541 at 400 ug/disk after 24 to 48 hrs by disc-diffusion method; type: functional; settings: read-out: IZ
Staphylococcus aureus [26] = assay: Antibacterial activity against methicillin-resistant Staphylococcus aureus 80/05 isolates after 18 hrs; type: functional; method in brief: as §1
Staphylococcus aureus [27] = assay: Antibacterial activity against Staphylococcus aureus ATCC 25923 after 18 hrs; type: functional; settings: ATCC 25923, 18 h; method in brief: as §1
Enterococcus hirae [28] = assay: Antibacterial activity against Enterococcus hirae ATCC 10541 at 100 ug/disk […] by disc-diffusion method; type: functional; settings: read-out: IZ
Staphylococcus aureus [29] = assay: Antibacterial activity against methicillin-resistant Staphylococcus aureus 83/05 isolates after 18 hrs; type: functional; method in brief: as §1
Staphylococcus aureus [30] = assay: Antibacterial activity against Staphylococcus aureus ATCC 29213 after 18 hrs; type: functional; settings: ATCC 29213, 18 h; method in brief: as §1
Staphylococcus aureus [31] = assay: Antibacterial activity against methicillin-resistant Staphylococcus aureus 55/05 isolates after 18 hrs; type: functional; method in brief: as §1

CC1=C(C)C2(C)C3C(=O)N(OCC(O)C[N+](C)(C)CC(O)CON4C(=O)C5C(C4=O)C4(C)C(C)=C(C)C5(C)C4C)C(=O)C3C1(C)C2C.[Cl-] (stereo not drawn)
zone of inhibition at 100 µg/disc (Bacillus subtilis): 25 mm
Activity (Escherichia coli [1]): inactive
MIC (Staphylococcus aureus [2]): 50 µg/mL
MIC (Staphylococcus aureus [3]): 100 µg/mL
MIC (Staphylococcus aureus [4]): 25 µg/mL
MIC (Staphylococcus aureus [5]): 200 µg/mL
zone of inhibition at 400 µg/disc (Staphylococcus aureus [6]): 20 mm
Activity (Escherichia coli [7]): inactive
MIC (Staphylococcus aureus [8]): 50 µg/mL
MIC (Staphylococcus aureus [9]): 50 µg/mL
MIC (Staphylococcus aureus [10]): 25 µg/mL
MIC (Staphylococcus aureus [11]): 200 µg/mL
zone of inhibition at 400 µg/disc (Staphylococcus aureus [12]): 24 mm
zone of inhibition at 400 µg/disc (Staphylococcus aureus [13]): 24 mm
MIC (Staphylococcus aureus [14]): 50 µg/mL
MIC (Staphylococcus aureus [15]): 25 µg/mL
MIC (Staphylococcus aureus [16]): 50 µg/mL
MIC (Staphylococcus aureus [17]): 200 µg/mL
MIC (Staphylococcus aureus [18]): 50 µg/mL
MIC (Staphylococcus aureus [19]): 50 µg/mL
Activity (Pseudomonas aeruginosa): inactive
MIC (Staphylococcus aureus [20]): 25 µg/mL
MIC (Staphylococcus aureus [21]): 50 µg/mL
MIC (Staphylococcus aureus [22]): 50 µg/mL
MIC (Staphylococcus aureus [23]): 25 µg/mL
MIC (Staphylococcus aureus [24]): 50 µg/mL
zone of inhibition at 400 µg/disc (Enterococcus hirae [25]): 18 mm
MIC (Staphylococcus aureus [26]): 50 µg/mL
MIC (Staphylococcus aureus [27]): 50 µg/mL
zone of inhibition at 100 µg/disc (Enterococcus hirae [28]): 14 mm
MIC (Staphylococcus aureus [29]): 50 µg/mL
MIC (Staphylococcus aureus [30]): 50 µg/mL
MIC (Staphylococcus aureus [31]): 100 µg/mL
